# TRPC4 block = inhibitors of mouse TRPC4 channel, primary screen, Fluo4 calcium, HEK293 TRPC4beta/mu-opioid cells; B-score at 10 µM; DAMGO-evoked Fluo4 calcium flux; hits give low values; Short transient receptor potential channel 4 (Mus musculus), Q9QUQ5; AID 2247, 2010; 0.39% of 300,000 active;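 active means B-score over 3 SD under the library average, no early fluorescence shift, positive overall ratio signal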
#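 Signal: kinetic Fluo4 fluorescence imaging of calcium influx. Material: stable TRPC4beta/mu-opioid receptor HEK293 cells. Probe or stimulus: DAMGO in two steps, submaximal then maximal.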
# TRPC6 act = mouse TRPC6 channel activators, primary screen, cell-based, HEK293, membrane potential dye; B-score at 10 µM; 0.13% of 310,000 active; HEK293-TRPC6 membrane potential dye fluorescence; hits give high values;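 active means B-score of the integrated fluorescence ratio above library mean plus 3 SD, and starting fluorescence ratio within library mean plus 5 SD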;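 further: higher score means more depolarization so channel activation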
# Target sequence (Q61143 whole entry, looked up): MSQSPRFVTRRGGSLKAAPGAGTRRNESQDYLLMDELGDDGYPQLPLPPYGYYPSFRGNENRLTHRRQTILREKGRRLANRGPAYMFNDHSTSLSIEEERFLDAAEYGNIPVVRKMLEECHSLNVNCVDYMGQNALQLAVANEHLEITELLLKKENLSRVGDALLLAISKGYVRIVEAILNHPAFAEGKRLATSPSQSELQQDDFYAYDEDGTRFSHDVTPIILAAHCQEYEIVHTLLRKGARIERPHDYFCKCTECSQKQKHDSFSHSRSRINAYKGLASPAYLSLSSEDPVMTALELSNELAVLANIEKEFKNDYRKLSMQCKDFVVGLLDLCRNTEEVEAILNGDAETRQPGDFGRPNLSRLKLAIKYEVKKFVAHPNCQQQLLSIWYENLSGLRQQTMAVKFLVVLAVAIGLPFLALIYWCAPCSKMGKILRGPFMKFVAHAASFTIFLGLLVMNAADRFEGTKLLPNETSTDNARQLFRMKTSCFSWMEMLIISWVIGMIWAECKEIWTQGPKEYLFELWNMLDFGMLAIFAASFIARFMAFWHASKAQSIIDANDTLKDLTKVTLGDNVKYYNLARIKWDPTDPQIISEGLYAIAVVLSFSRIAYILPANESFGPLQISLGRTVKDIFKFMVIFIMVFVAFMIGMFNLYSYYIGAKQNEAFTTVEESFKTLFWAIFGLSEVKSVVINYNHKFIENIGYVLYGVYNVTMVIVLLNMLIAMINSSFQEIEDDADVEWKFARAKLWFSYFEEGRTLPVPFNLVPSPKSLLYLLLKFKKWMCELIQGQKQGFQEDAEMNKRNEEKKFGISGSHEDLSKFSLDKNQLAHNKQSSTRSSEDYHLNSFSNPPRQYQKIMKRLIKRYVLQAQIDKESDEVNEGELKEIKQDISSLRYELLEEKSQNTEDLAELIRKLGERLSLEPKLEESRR
# TRPC6 inhibitor = mouse TRPC6 channel inhibitors, primary screen, cell-based, HEK293, membrane potential dye | ACh-evoked depolarization; hits give low values | B-score at 10 µM | 1.1% of 310,000 active;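 active means B-score under library mean minus 3 SD, initial fluorescence not abnormally high, positive integrated signal ratio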;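 further: B-score derived from integrated fluorescence ratio over the kinetic read; more negative B-score means stronger inhibition of depolarization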
# TRPC4 potent = positive allosteric modulators of TRPC4, primary screen, cell-based, mouse TRPC4beta, HEK293 mu-opioid, Fluo-4 calcium; AID 2227, 2009; Short transient receptor potential channel 4 (Mus musculus), Q9QUQ5; B-score at 10 µM; 0.42% of 310,000 active; DAMGO EC20, Fluo-4 Ca2+ flux; hits give high values;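 active means B-score of calcium response area above 5 SD of library B-scores, with initial fluorescence ratio within 5 SD of library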
# TRPC4 agonist = activators of mouse TRPC4 channel, primary screen, Fluo4 calcium, HEK293 TRPC4beta/mu-opioid cells; Fluo4 calcium fluorescence; hits give high values; Short transient receptor potential channel 4 (Mus musculus), Q9QUQ5; 0.49% of 310,000 active; B-score at 10 µM;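 active means B-score above 5 SD of library B-scores, and initial fluorescence ratio not above library mean plus 5 SD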;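 further: positive B-score marks a calcium rise read as TRPC4 activation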
#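 Assay system – TRPC4beta and mu-opioid receptor HEK293 stable cells · Measured by – Fluo4 fluorescence, kinetic · Schedule – dye loading 45 min room temperature, 110 s kinetic read · Read-out – B-scored integrated calcium fluorescence ratio · Controls – buffer and maximal DAMGO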
# TRPC4 spec 2 = second check of whether TRPC6 inhibitors also affect mouse TRPC4 | shares compounds with TRPC6 inhibitor | AID 2776 | inhibition, % at 10 µM | 42% of 920 active | HEK293 TRPC4/MOR, membrane potential dye fluorescence; channel activated by saturating DAMGO dose;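 active means compounds whose fluorescence signal differed from control wells by over 3 SD, either direction, in both duplicate plates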
# TRPC4 spec = mouse TRPC4 modulation by TRPC6 hits, confirmation, selectivity assay for TRPC6 inhibitor project, cell-based, HEK293 TRPC4/mu-opioid, membrane potential dye. shares compounds with TRPC6 inhibitor. membrane potential fluorescence. activity change, negative = inhibition, % at 10 µM. 61% of 920 active;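 active means rise or fall in signal beyond 3 SD of buffer-only wells in both replicate plates, either sign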;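 further: integrated kinetic ratio of fluorescence range over baseline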
# HEK293 MPD ctr 2-1 = nonspecific membrane potential effects, parental HEK293, confirmation, counter-screen for TRPC6 inhibitor project, cell-based, second counter screen | shares compounds with TRPC6 inhibitor | parental HEK293 membrane potential dye fluorescence; maximal acetylcholine challenge after compound addition | signal change vs control, % at 10 µM | 31% of 920 active | AID 2779, 2010;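 active means membrane potential signal moving either way by over 3 SD of the maximum-effect control, in both duplicate plates, meaning non-specific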
# HEK293 MPD ctr-1 = membrane potential modulation in parental HEK293, confirmation, counter-screen for TRPC6 inhibitor project, cell-based. shares compounds with TRPC6 inhibitor. parental HEK293 membrane potential dye fluorescence. membrane potential signal change, % at 10 µM. 60% of 920 active;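 active means membrane potential signal shifting up or down by more than 3 SD of buffer-only wells, on both duplicate plates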
# HEK293 MPD ctr-2 = parental HEK293 membrane potential modulation, confirmation, counter-screen for TRPC6 modulator project, cell-based | 51% of 2,400 active | AID 488924, 2010 | membrane potential dye fluorescence | shares compounds with TRPC6 inhibitor | membrane potential signal change, % at 10 µM;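 active means membrane potential signal moves up or down beyond 5 SD from buffer-only wells, on both duplicate plates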
# HEK293 MPD ctr 2-2 = second counter-screen for TRPC6 modulators: effect in parental HEK293 cells; AID 488926; membrane potential dye fluorescence; after compound, maximal acetylcholine stimulation; 14% of 2,400 active; shares compounds with TRPC6 inhibitor; inhibition, % at 10 µM;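 active means membrane potential signal drops by more than 5 SD from the mean control signal, in both duplicate plates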
# TRPC4/MOR mod = TRPC4 modulation by TRPC6 hit compounds, confirmation, selectivity assay for TRPC6 modulator project, cell-based, HEK293 TRPC4/mu-opioid, membrane potential dye, mouse. shares compounds with TRPC6 inhibitor. membrane potential fluorescence. percent change from control (negative = decrease, positive = increase), % at 10 µM. 69% of 2,400 active. AID 488927, 2010;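 active means membrane potential signal moved up or down beyond 5 SD of buffer control wells, in both duplicate plates, actives on both sides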
# TRPC4/MOR inh 2 = mouse TRPC4 off-target activity of TRPC6 modulators, second screen. 55% of 2,400 active. inhibition, % at 10 µM. HEK293 TRPC4/mu-opioid, membrane potential dye fluorescence; stimulated with maximal-effect DAMGO. shares compounds with TRPC6 inhibitor;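 active means drop in membrane potential signal beyond 5 SD of the control wells in both duplicate plates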;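 further: TRPC4 counter screen for TRPC6 hits run under conditions tuned for TRPC6 not TRPC4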
# TRPC6 inh conf = mouse TRPC6 channel inhibitors, confirmation, HEK293 cells, membrane potential dye, duplicate; shares compounds with TRPC6 inhibitor; ACh-evoked depolarization; inhibition, % at 10 µM; 43% of 3,300 active; AID 488960, 2010;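 active means fluorescence ratio falls more than 5 SD below the full-stimulation control mean, in both duplicate runs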;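 further: integrated fluorescence ratio of peak minus minimum over baseline after agonist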
# TRPC6 act confirm = mouse TRPC6 channel activators, confirmation, HEK293 cells, membrane potential dye, duplicate | activation, % at 10 µM | HEK293-TRPC6 membrane potential dye fluorescence, FDSS | shares compounds with TRPC6 inhibitor | 11% of 2,800 active;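 active means ratio signal rise beyond 5 SD above unstimulated control wells' mean, seen in both duplicate runs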
# Numbers stand for hits; – = inactive; · = no result shown. In the library only some 2.3% were active in any assay of this set; here they are far more common.
SMILES,TRPC4 block,TRPC6 act,TRPC6 inhibitor,TRPC4 potent,TRPC4 agonist,HEK293 MPD ctr-2,HEK293 MPD ctr 2-2,TRPC4/MOR mod,TRPC4/MOR inh 2,TRPC6 inh conf,TRPC6 act confirm,others
CC(C)(C)c1ccc(OCC(=O)Nc2ccc(C(=O)Nc3ccccc3C(=O)O)cc2)cc1,–,–,–,–,–,·,·,·,·,·,·,
COCCCNc1ccnc2c(Cl)cccc12,–,–,-9,–,–,-287%,–,-44%,48%,–,–,
CN1C(=O)C(=O)/C(=C(/O)c2ccc(Br)cc2)C1c1cccc([N+](=O)[O-])c1 (stereo not drawn),–,–,–,–,–,·,·,·,·,·,·,
C=CCN(CC=C)C(=O)c1ccc(OC2CCN(C(C)=O)CC2)c(OC)c1,–,–,–,–,–,·,·,·,·,·,·,
COc1ccccc1C(=O)N=c1sc2c(C)ccc(OC)c2n1C,–,–,–,–,–,·,·,·,·,·,·,
COc1cc(NC(=O)c2cc([N+](=O)[O-])ccc2NC(=O)CN2CCN(c3ccccn3)CC2)cc(OC)c1,–,–,-5.93,10,–,–,–,–,40.5%,–,–,
COc1ccc(CCNCc2ccc(OCc3ccc(Cl)nc3)c(OC)c2)cc1OC,–,–,-6,–,–,–,–,–,72%,44%,–,
Cc1cc(N2CCCC2)ccc1/C=C1\NC(=S)N(C)C1=O,–,52,–,–,70,–,–,33%,–,–,32%,
COc1ccc2nc(C)cc(NCCN3CCOCC3)c2c1,–,–,-9.52,–,–,-327.5%,88.0%,-64.5%,54.0%,65.0%,–,
CSc1ccc(C(=O)C2CCCN(Cc3ccc(N4CCNC4=O)cc3)C2)cc1 (stereo not drawn),–,–,-5.8,–,–,–,–,–,88%,55%,–,
CCN(CC)CCn1c(C)nc2ccccc21,–,–,–,–,–,·,·,·,·,·,·,
CCN1CCN(S(=O)(=O)c2ccc(C(=O)Nc3sc4c(c3C(N)=O)CCN(CC)C4)cc2)CC1,–,–,-10,–,–,-144%,–,-27%,37%,58%,–,
CCOC(=O)c1cn(CC)c2ccc(Br)cc2c1=O,–,–,-6,–,–,-106%,–,-16%,–,–,–,
CN(C)CCNc1nc(-c2ccco2)c2c(c1C#N)CC(C)(C)OC2,–,–,-9.7,–,–,-396%,78%,-65%,76%,77%,–,
CC(C)N(CC#CC(O)(c1ccccc1)c1ccccc1)CCO,–,–,–,–,–,·,·,·,·,·,·,
CC(C)N(CC#CC(O)(c1ccccc1)c1ccccc1)C(C)C,–,–,-6.4,–,–,115%,96%,22%,–,73%,·,
COc1ccc2c(C)cc(N3CCN(c4ccc(F)cc4)CC3)nc2c1,–,–,–,–,–,·,·,·,·,·,·,
CC(/C=N/NC(=O)COc1ccccc1C)=N\NC(=O)COc1ccccc1C,–,–,–,–,–,·,·,·,·,·,·,
CC(C)[C@H]1C=C(C(=O)O)O[C@@H](OCCCCO)C1,–,–,–,–,–,·,·,·,·,·,·,
CNC(=O)c1cc2c(=O)n3cccc(C)c3nc2n(C(C)C)c1=N,–,–,-12,–,–,-209%,121%,-40%,66%,82%,–,
CCCCn1c(N)c(N(CCOC)C(=O)c2ccc(C)c(S(=O)(=O)N3CCCCC3)c2)c(=O)[nH]c1=O,–,–,-5.76,–,–,–,–,–,–,–,–,
CC(=O)c1cn(CC(=O)Nc2ccccc2C(F)(F)F)c2ccccc12,–,–,–,–,–,·,·,·,·,·,·,
CCOC(=O)c1sc(=S)n(-c2ccccc2)c1SC,–,–,–,–,–,·,·,·,·,·,·,
CC1CN(c2nn3c(=O)c4ccccc4nc3c3ccccc23)CC(C)O1 (stereo not drawn),–,–,–,–,–,·,·,·,·,·,·,
CCc1nn2c(=O)cc(COc3ccc(/C=C4\C(=N)N5N=C(C)SC5=NC4=O)cc3)nc2s1,–,13,–,–,–,228%,–,40%,–,–,88%,
N#CCCn1cc(CNC2CCC(O)CC2)c2ccccc21 (stereo not drawn),–,–,–,–,–,·,·,·,·,·,·,
COc1ccc(N2C(=O)CSC2c2ccc3c(c2)OCO3)cc1 (stereo not drawn),–,–,-7.5,–,–,·,·,·,·,–,–,TRPC4 spec 2=–;TRPC4 spec=–;HEK293 MPD ctr 2-1=–;HEK293 MPD ctr-1=–
